Compound activity as filed in PubChem BioAssay.
Only some compounds are listed: those with a hit (about 4.2% of all), similar ones and a draw of the others.
OX1R antag-1: human HCRTR1 antagonism | hit rate 0.43% among 330,000 | inhibition, % at 5 µM | CHO/OX1R cells, Fluo-8 calcium fluorescence, orexin A | O43613;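 active = inhibition above its plate's threshold, mean inhibition of all tested compounds on the plate plus 3 SD, cut at about 37% in these data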
TAAR1 agonist: agonists of human TAAR1; activation, % at 3 µM; hit rate 0.99% among 360,000; Q96RJ0; AID 624467; CHO RD-HGA16 TAAR1, Fluo-8 calcium fluorescence; vehicle wells 0%, saturating PEA agonist 100%;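 active = activation above the mean activation of all test compounds in the run plus 3 SD, cut at about 38% in these data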
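System: CHO RD-HGA16 cells carrying human TAAR1 plus Gα16; Incubation: 17-24 h seeding, 75 min 37 °C dye, 30 min RT; Measured by: Fluo-8 fluorescence, 5 s baseline then 140 s kinetic read; Control set: DMSO and PEA EC100; Replication: single well for each compound.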
TAAR1 antag: human TAAR1 antagonism | inhibition, % at 3 µM | hit rate 1.5% among 360,000 | CHO RD-HGA16 TAAR1, Fluo-8 calcium fluorescence, antagonist;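 active = inhibition above a per-plate cutoff, the mean inhibition of test compounds on that plate plus 3 SD, cut at about 49% in these data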
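Test system – hTAAR1-expressing CHO RD-HGA16 cells, Gα16-coupled · Reagent – β-PEA at EC80 concentration, post-compound challenge · Compound dosing – 3 µM, single point · Timing – 140 s kinetic read after compound, 140 s after agonist · Detection – Fluo-8 intracellular calcium dye fluorescence, real-time kinetic reads · Control set – DMSO and EC80 PEA controls · Repeats – n of 1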
GalR3 antagonist: human GalR3 antagonism; hit rate 0.44% among 360,000; O60755; AID 651719; inhibition, % at 3 µM; HEK293 GalR3-CNG cAMP membrane potential fluorescence; galR3 body fused to GalR1 C-terminus;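 active = inhibition above the screen-wide average plus 3 SD, cut at about 13% in these data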;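 note: forskolin and galanin both at EC90 stimulate the cells; cAMP rise reported by CNG channel membrane potential dye signal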
Target sequence (O60755 1-299 limits assumed): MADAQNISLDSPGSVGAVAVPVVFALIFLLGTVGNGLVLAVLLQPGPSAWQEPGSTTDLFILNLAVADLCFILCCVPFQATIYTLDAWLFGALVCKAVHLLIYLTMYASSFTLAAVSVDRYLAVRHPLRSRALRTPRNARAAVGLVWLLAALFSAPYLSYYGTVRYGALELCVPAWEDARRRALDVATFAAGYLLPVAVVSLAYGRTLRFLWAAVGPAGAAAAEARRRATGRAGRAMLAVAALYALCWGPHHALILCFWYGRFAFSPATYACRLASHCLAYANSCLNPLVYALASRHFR
CHO parental Ca: counter-screen for OX1R antagonists: effect in parental CHO cells | parental CHO-K1, ATP-induced calcium, Fluo-8 fluorescence | inhibition, % at 5.6 µM | hit rate 0.63% among 330,000 | AID 463079;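 active = inhibition above that plate's mean sample inhibition plus 3 SD, cut at about 26% in these data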
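Test system: untransfected parental CHO cell line. Compound: one dose, 5.6 µM nominal. Detection: intracellular calcium via Fluo-8 no-wash fluorescent dye. Measure: % inhibition. Benchmarks: ATP-challenged DMSO wells low, unchallenged DMSO wells high.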
OX1R antag-2: OX1R (human) antagonism. OX1R-expressing cells, FRET antagonist read-out. inhibition, % at 6.6 µM. hit rate 1.8% among 330,000. AID 485270; in the data active = inhibition mostly above about 38%, no sharp cut-off; inactive = mostly below about 40%
TAAR1 ag confirm: human TAAR1 agonism, confirmed. shares compounds with TAAR1 agonist. CHO RD-HGA16 TAAR1, Fluo-8 calcium fluorescence; scaled: DMSO 0%, maximal phenethylamine 100%. activation, % at 3 µM. hit rate 82% among 2,400;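 active = activation above a cutoff set at the run's mean compound activation plus 3 SD, cut at about 39% in these data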
Ga16 ag counter: nonselective agonism, TAAR1 counter-screen; shares compounds with TAAR1 agonist; CHO-Ga16 parental, Fluo-8 calcium fluorescence; normalized to maximal ATP response, DMSO zero; activation, % at 3 µM; hit rate 50% among 2,400;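 active = activation above the run cutoff, the mean activation over all tested wells plus 3 SD, cut at about 12% in these data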
TAAR1 desens: human TAAR1 agonist that also desensitizes the receptor | inhibition, % at 3 µM | CHO RD-HGA16 hTAAR1, Fluo-8 calcium, beta-PEA response inhibition | hit rate 46% among 2,400 | shares compounds with TAAR1 agonist;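 active = inhibition above the run cutoff, the mean inhibition of all test compounds plus 3 SD, cut at about 49% in these data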;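 note: beta-PEA stimulus applied at its EC80; loss of beta-PEA calcium signal after compound pretreatment read as receptor desensitization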
Ga16 antag count: nonselective Ga16 antagonist in TAAR1 agonist counter-screen; shares compounds with TAAR1 agonist; CHO-Ga16 ATP-induced calcium, Fluo-8 fluorescence; inhibition, % at 3 µM; hit rate 39% among 2,400;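 active = inhibition above the plate's mean compound inhibition plus 3 SD, computed per plate, cut at about 22% in these data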
GalR3 antag conf: GalR3 (human) antagonism, confirmation; AID 652245; inhibition, % at 3 µM; hit rate 59% among 1,600; HEK293 GalR3 CNG cAMP biosensor, membrane potential fluorescence; galR3 fused to GalR1 carboxy tail; challenged with forskolin and galanin at EC90; shares compounds with GalR3 antagonist;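 active = inhibition above the primary screen's cutoff, the mean inhibition of all screened compounds plus 3 SD, cut at about 13% in these data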
HEK-CNG parental: acts as nonspecific agonist in parental HEK-CNG cells. AID 652268. activation, % at 3 µM. hit rate 10% among 1,600. shares compounds with GalR3 antagonist. HEK293-CNG parental cells, cAMP membrane potential fluorescence; normalised: DMSO wells 0%, forskolin wells 100%; in the data active = activation above about 1.3%
Numbers stand for hits; 0 = inactive; - = not tested or not shown.

SMILES	OX1R antag-1	TAAR1 agonist	TAAR1 antag	GalR3 antagonist	CHO parental Ca	OX1R antag-2	TAAR1 ag confirm	Ga16 ag counter	TAAR1 desens	Ga16 antag count	GalR3 antag conf	HEK-CNG parental
CC(=O)c1ccc(NC(=O)Nc2ccncc2)cc1	0	0	0	0	0	0	-	-	-	-	-	-
Cc1cc(NC(=O)Cn2nc(-c3cccs3)ccc2=O)cc(C)c1Br	0	0	0	0	0	0	-	-	-	-	-	-
N#Cc1c([N+](=O)[O-])cc([N+](=O)[O-])cc1S(=O)(=O)Cc1ccccc1	0	48	0	64	0	0	0	0	0	45	25	0
CC(=O)Nc1ccc(NC(=O)Cn2nc([N+](=O)[O-])c(Br)c2C)cc1	0	0	0	0	0	0	-	-	-	-	-	-
Cc1cccc(Nc2nc(NCc3ccco3)c3ccccc3n2)c1	0	70	0	45	74	0	50	0	0	28	54	8.7
O=C(Nc1ccccc1)/C(=C/c1ccc(O)cc1)NC(=O)c1ccco1	0	0	0	15	0	0	-	-	-	-	0	0
COc1ccc(C(=O)C(CN2CCOCC2)c2ccccc2)cc1F (stereo not drawn)	-	0	0	28	-	-	-	-	-	-	0	0
COc1ccc(CN(C)C(=O)COC(=O)c2cnc(Cl)c(Cl)c2)cc1	0	0	0	0	0	0	-	-	-	-	-	-
Cc1ccccc1CCNC(=O)c1ccc(Cl)c(S(=O)(=O)N2CC(C)OC(C)C2)c1 (stereo not drawn)	0	59	0	107	0	0	0	0	0	27	92	0
CCN(CC)S(=O)(=O)c1cccc(NC(=O)COC(=O)c2[nH]c(C)c(C(C)=O)c2C)c1	-	0	55.0	28.3	-	-	-	-	-	-	97.3	0
CC(C)SCCCOc1ccc(C(C)(C)C)cc1	0	0	0	-	0	0	-	-	-	-	0	0
Cc1ccccc1NS(=O)(=O)c1cc(C(=O)N2CCCC2)ccc1C	0	0	0	0	0	0	-	-	-	-	-	-
Cc1ccc(S(=O)(=O)N(C)Cc2ccc(C(=O)N/N=C/c3ccc(OC(F)F)cc3OC(F)F)cc2)cc1	0	0	0	80.3	0	0	-	-	-	-	28.2	0
CN(C)CCCNS(=O)(=O)c1ccc(N2CCN(Cc3ccc4c(c3)OCO4)CC2)c([N+](=O)[O-])c1	0	0	0	56.9	0	0	-	-	-	-	94.9	0
O=C(OCCN1C(=O)c2cccc3c(N4CCOCC4)ccc(c23)C1=O)c1ccccc1Cl	82	128	105	15	91	69	93	94	95	86	74	2.9
O=C(N/N=C/c1ccc(O)c(O)c1)N/N=C/c1ccc(O)c(O)c1	-	98	0	13	-	-	83	0	73	0	0	0
COCCNC(=O)c1cc2c(c(-c3cccc(-c4cccc(OC)c4)c3)n1)[C@H](CCO)N(S(=O)C(C)(C)C)C2 (stereo partly drawn)	-	0	0	0	-	-	-	-	-	-	-	-
CCC(=O)Nc1cccc(-c2nnc(-c3ccccc3)o2)c1	0	0	0	0	0	0	-	-	-	-	-	-
